Source: paper PMC7271564 (Haematologica, 2019)
“Also recorded” adds a separate entry of the source. Each block holds one molecule with its values, some of them ahead of it.

Assays:
T-cell subsets (CD3+) = assay: HTFC drug sensitivity assay, T-cell subsets; type: cell-based, human
How it was run: (§1)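 Cohort I comprised 16 samples: 3 healthy PB, 3 AML and 10 MM. Samples were tested in 96-well plates against six compounds by no-wash high-throughput flow cytometry (iQue Screener PLUS). Two antibody panels defined up to ten subsets, including CD138+CD38± plasma cells and CD34+CD38± progenitors. Per-population cell counts gave dose–response curves, from which DSS and IC50 were derived. Results were shown as mean±SEM per disease group.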

[1] = test system: T-cell malignancies (primary samples); assay: CellTiter-Glo viability assay; type: cell-based, human; details: similar to healthy T cells
How it was run: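 Primary BM aspirates from leukemia patients (Cohort III, n=281 total), with T-PLL samples tested as enriched CD8+ cells, were exposed to the drug panel. The endpoint was CellTiter-Glo luminescent viability. Luminescence was fitted to dose–response curves, from which a drug sensitivity score (DSS) was calculated. Comparison was against bead-enriched healthy BM CD3+ cells.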

CD56+/NK cells = assay: HTFC drug sensitivity assay, NK cells; type: cell-based, human; details: for sensitivity compared to other cell types, in words: NK cells, three healthy PB samples, 71-drug screen
How it was run: (§2)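 Three healthy PB samples were screened ex vivo with 71 compounds at 5 concentrations in 384-well plates. The assay was a no-wash multiplexed flow cytometry run on an iQue Screener PLUS. Six subsets were gated by surface antigen: CD19+, CD56+, CD3+CD4+, CD3+CD8+, CD3+CD56+ and CD14+. Cell counts per subset gave dose–response curves, and DSS was derived from these.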

CD19+/B cells = assay: High throughput no-wash flow cytometry; type: cell-based, human; details: for sensitivity compared to other cell types, in words: B cells, three healthy PB samples, 71-drug screen
[2] = test system: CD34+CD38+ cells (CPC/blast); assay: HTFC drug sensitivity assay, progenitor/blast cells; type: cell-based; details: Homo sapiens
CD34+CD38- cells (HSC) = assay: HTFC drug sensitivity assay, hematopoietic stem cells; type: cell-based, human; details: CD34+CD38- cells from healthy donors (BM, n=2)
monocytes (CD14+) = assay: HTFC drug sensitivity assay, monocytes; type: cell-based, human; details: for response of monocytes, in words: mean of 16 samples (3 healthy, 3 AML, 10 MM), Cohort I
How it was run: as §2

CD138+CD38- plasma cells = assay: HTFC drug sensitivity assay, plasma cell subset; type: cell-based, human; details: CD138+CD38- plasma cells compared to CD138+CD38+ or other cells, MM samples
How it was run: as §1

Structure (SMILES): COc1ncc(-c2ccc3nccc(-c4ccnnc4)c3c2)cc1NS(=O)(=O)c1ccc(F)cc1F [omipalisib]
- sensitivity, in words (T-cell subsets (CD3+); T-cell subsets, Cohort I samples): insensitive
- effect on CD3+ cell count, in words (T-cell subsets (CD3+); at concentrations of 10 and 100 nM): increase
- response (DSS), in words [1]: no response

- IC50 [2]: 16 nM
Structure (SMILES): CO[C@@H]1[C@H](N(C)C(=O)c2ccccc2)C[C@H]2O[C@]1(C)n1c3ccccc3c3c4c(c5c6ccccc6n2c5c31)C(=O)NC4 [midostaurin]
- sensitivity compared to other cell types, in words (CD56+/NK cells): higher sensitivity
- sensitivity compared to other cell types, in words (CD19+/B cells): higher sensitivity
- sensitivity, in words (CD34+CD38- cells (HSC)): insensitive; also recorded: no effect

Structure (SMILES): CC1(C)CCC(c2ccc(Cl)cc2)=C(CN2CCN(c3ccc(C(=O)NS(=O)(=O)c4ccc(N[C@H](CCN5CCOCC5)CSc5ccccc5)c(S(=O)(=O)C(F)(F)F)c4)cc3)CC2)C1 [navitoclax]
- response of monocytes, in words (monocytes (CD14+)): resistant

Structure (SMILES): CC(C)C[C@H](NC(=O)[C@H](Cc1ccccc1)NC(=O)c1cnccn1)B(O)O [bortezomib]
- ex vivo response, in words (CD138+CD38- plasma cells): resistant

Structure (SMILES): CC1(C)CCC(CN2CCN(c3ccc(C(=O)NS(=O)(=O)c4ccc(NCC5CCOCC5)c([N+](=O)[O-])c4)c(Oc4cnc5[nH]ccc5c4)c3)CC2)=C(c2ccc(Cl)cc2)C1 [venetoclax]
- response of monocytes, in words (monocytes (CD14+)): resistant
- sensitivity compared to other cell types, in words (CD56+/NK cells): higher sensitivity
- sensitivity compared to other cell types, in words (CD19+/B cells): higher sensitivity

Structure (SMILES): Cc1nc(Nc2ncc(C(=O)Nc3c(C)cccc3Cl)s2)cc(N2CCN(CCO)CC2)n1 [dasatinib]
- drug response profile (DSS clustering), in words (monocytes (CD14+); monocytes, three healthy PB samples, 71-drug screen): selective sensitivity

Structure (SMILES): C[C@@H]1C[C@H]2[C@@H]3CCC4=CC(=O)C=C[C@]4(C)[C@@]3(F)[C@@H](O)C[C@]2(C)[C@@]1(O)C(=O)CO [dexamethasone]
- effect on CD14+ cell count, in words (monocytes (CD14+); Cohort I samples): dose-dependent increase
- response of monocytes, in words (monocytes (CD14+)): resistant
- effect on cell count, in words (CD56+/NK cells; CD56+ cells, Cohort I samples): depleted
- sensitivity compared to other cell types, in words (CD56+/NK cells): higher sensitivity
- sensitivity compared to other cell types, in words (CD19+/B cells): higher sensitivity
- effect on cell count, in words (CD19+/B cells; CD19+ cells, Cohort I samples): depleted
